Results from different studies.
Lines come from different studies, so protocols differ.
AXL: Tyrosine-protein kinase receptor UFO (AXL, Homo sapiens, UniProt P30530)

Compound	target	effect on	action	technique	concentration	measurement	value
Nc1ncc(-c2nc(N3CCOCC3)nc(N3CCOCC3)n2)c(C(F)F)n1	AXL	binding	–	competition with immobilised ligand	10 µM	remaining binding	91%
O=c1[nH]c2ccccc2n1C1CCN(Cc2ccc(-c3[nH]c4cc5ncnc5cc4nc3-c3ccccc3)cc2)CC1	AXL	cell-free assay	–	–	0.5 µM	remaining signal	105%
N#CC1(c2ccccn2)CCN(Cc2cc(C(=O)O)c(=O)n3ccccc23)CC1	AXL	cell-free assay	–	competition with immobilised ligand	1 µM	remaining binding	91%
C#Cc1n[nH]c2c(-c3cn(C(C)c4ccccn4)c(=O)[nH]c3=O)cc(F)cc12 (centres unmarked)	Tyrosine-protein kinase receptor UFO (AXL, Homo sapiens, UniProt P30530, R499C)	enzyme activity	inhibitor	–	1 µM	inhibition	67.6%
Cc1nn(C)cc1-c1nc2c(N3CCN(Cc4ccc(Cl)cc4)CC3)c(Cl)cnc2[nH]1	AXL	binding	–	competition with immobilised ligand	1 µM	remaining binding	2.2%
Cn1cc(-c2cccc(N3CCc4c(sc5c4CC(C)(C)C5)C3=O)c2CO)cc(Nc2ccncn2)c1=O	AXL	enzyme activity	inhibitor	–	1 µM	inhibition	3%
COc1ncccc1-c1cnn2ccc(N3CCN(C(=O)OC(C)C)CC3)nc12	AXL	binding	–	competition with immobilised ligand	1 µM	remaining binding	100%
Cn1cncc1[C@](O)(COc1ccc(C#N)cc1-c1ccc(OC(F)(F)F)cc1)c1ccc(C#N)cc1	AXL	cell-free assay	–	competition with immobilised ligand	1 µM	remaining binding	100%
Cn1cc(-c2cc(F)cc(N3CCn4c(cc5c4CCCC5)C3=O)c2CO)cc(Nc2ccc(N3CCN(C4COC4)CC3)cn2)c1=O	AXL	enzyme activity	inhibitor	–	0.1 µM	inhibition	12%
COc1cc(Nc2ncc(F)c(Nc3ccc4c(n3)NC(=O)C(C)(C)O4)n2)cc(OC)c1OC	AXL	binding	–	competition with immobilised ligand	10 µM	inhibition	100%
CC(C)(C)c1cc(C=C(C#N)C#N)cc(Br)c1O	AXL	enzyme activity	inhibitor	–	0.5 µM	remaining activity	103%
